{"data": "Measurements from different studies", "target": "Tyrosine-protein kinase ABL2 (ABL2, Homo sapiens, UniProt P42684)", "note": "Protocols differ between the studies behind these lines."}
{"Structure (SMILES)": "COc1ncc2cc3ccccc3nc2c1C#N", "assay": "cell-free assay, competition with immobilised ligand", "conditions": "5 µM", "remaining binding [%]": 96}
{"Structure (SMILES)": "CS(=O)(=O)c1cc(C2(NC(=O)c3cncc4c3cnn4-c3ccc(F)cc3)CC2)ccn1", "assay": "cell-free assay, competition with immobilised ligand", "conditions": "1 µM", "remaining binding [%]": 95}
{"Structure (SMILES)": "Cc1cnn2ncc(-c3ccnc(N(C)C)n3)c2c1", "assay": "binding", "conditions": "1 µM", "remaining binding [%]": 100}
{"Structure (SMILES)": "Cn1nc(C(F)(F)F)cc1-c1cnc(N2CCc3cc(S(=O)(=O)Nc4c(F)cc(Cl)cc4F)cc(N4CCCC4=O)c32)nc1", "assay": "cell-free assay, competition with immobilised ligand", "conditions": "1 µM", "remaining binding [%]": 100}
{"Structure (SMILES)": "N[C@@H]1CCN(c2nccc(-c3cnn4ncccc34)n2)C1", "assay": "binding", "conditions": "1 µM", "remaining binding [%]": 96}
{"Structure (SMILES)": "c1cncc(-c2cccc(Nc3nccc(NC4CCCCC4)n3)c2)c1", "assay": "binding, competition with immobilised ligand", "conditions": "10 µM", "remaining binding [%]": 56}
{"Structure (SMILES)": "N#Cc1ccc(Nc2ccc3[nH]c(=O)[nH]c3c2)c(Cl)c1", "assay": "cell-free assay, competition with immobilised ligand", "conditions": "1 µM", "remaining binding [%]": 93}
{"Structure (SMILES)": "COc1cnc(Nc2cccc(S(N)(=O)=O)c2)nc1N1CCN(c2ccccc2)CC1", "assay": "binding, competition with immobilised ligand", "conditions": "1 µM", "remaining binding [%]": 98}
{"Structure (SMILES)": "CCN(CC)CCNC(=O)c1c(C)[nH]c(/C=C2\\C(=O)Nc3ccc(F)cc32)c1C", "assay": "cell-free assay, competition with immobilised ligand", "conditions": "0.1 µM", "remaining binding [%]": 92}
{"Structure (SMILES)": "CSc1cccnc1N1CCN(Cc2nc3ccccc3[nH]2)CC1", "assay": "cell-free assay, competition with immobilised ligand", "conditions": "1 µM", "remaining binding [%]": 98}
{"Structure (SMILES)": "CN(C)c1nccc(-c2cnc3ncccn23)n1", "assay": "binding", "conditions": "1 µM", "remaining binding [%]": 99}
{"Structure (SMILES)": "O=C(NCCCN1CCOCC1)c1ccc(Nc2ncc(Cl)c(-c3ccc(Cl)s3)n2)cc1", "assay": "binding, competition with immobilised ligand", "conditions": "1 µM", "remaining binding [%]": 67}
{"Structure (SMILES)": "CN(C)c1nccc(-c2cnn3ncccc23)n1", "assay": "binding", "conditions": "1 µM", "remaining binding [%]": 99}
{"Structure (SMILES)": "Nc1ncc2c(n1)-c1c([nH]c3ccc(C#CC4CC4)cc13)CCCC2", "assay": "binding, competition with immobilised ligand", "conditions": "1 µM", "remaining binding [%]": 86}
{"Structure (SMILES)": "CNC(=O)Nc1ccc2c(c1)[C@@]1(CC2)OC(=O)N(CC(=O)N(Cc2ccc(F)cc2)[C@@H](C)C(F)(F)F)C1=O", "assay": "cell-free assay, competition with immobilised ligand", "conditions": "1 µM", "remaining binding [%]": 84}
{"Structure (SMILES)": "C[C@H]1CCN(c2nccc(-c3cnn4ncccc34)n2)C1", "assay": "binding", "conditions": "1 µM", "remaining binding [%]": 78}
{"Structure (SMILES)": "COc1cc2ncnc(Nc3ccc(F)c(Cl)c3)c2cc1OCCCN1CCOCC1", "assay": "cell-free assay, competition with immobilised ligand", "conditions": "0.1 µM", "remaining binding [%]": 100}
{"Structure (SMILES)": "COc1cnc(Nc2cccc(S(N)(=O)=O)c2)nc1N1CCN(c2ccccc2)C(=O)C1", "assay": "binding, competition with immobilised ligand", "conditions": "1 µM", "remaining binding [%]": 100}
{"Structure (SMILES)": "CS(=O)(=O)CCNCc1ccc(-c2ccc3ncnc(Nc4ccc(OCc5cccc(F)c5)c(Cl)c4)c3c2)o1", "assay": "cell-free assay, competition with immobilised ligand", "conditions": "0.1 µM", "remaining binding [%]": 99}
{"Structure (SMILES)": "c1cnn2ncc(-c3ccnc(N4CCC45COC5)n3)c2c1", "assay": "binding", "conditions": "1 µM", "remaining binding [%]": 87}
{"Structure (SMILES)": "CNC(=O)c1cc(Oc2ccc(NC(=O)Nc3ccc(Cl)c(C(F)(F)F)c3)cc2)ccn1", "assay": "cell-free assay, competition with immobilised ligand", "conditions": "0.1 µM", "remaining binding [%]": 97}
{"Structure (SMILES)": "O=C(Nc1cccnn1)N1CC(C/C=C/c2cncc(Oc3ccc(C(F)(F)F)cn3)n2)C1", "assay": "cell-free assay, competition with immobilised ligand", "conditions": "1 µM", "remaining binding [%]": 100}
{"Structure (SMILES)": "CN1CC[C@H](c2c(O)cc(O)c3c(=O)cc(-c4ccccc4Cl)oc23)[C@H](O)C1", "assay": "cell-free assay, competition with immobilised ligand", "conditions": "0.1 µM", "remaining binding [%]": 100}
{"Structure (SMILES)": "Cc1nc(Cc2cccc(C(F)(F)F)c2)sc1-c1ccc(C(N)=O)nc1", "assay": "cell-free assay, competition with immobilised ligand", "conditions": "1 µM", "remaining binding [%]": 100}
{"Structure (SMILES)": "Cc1c(-c2ccccc2)oc2c(C(=O)OCCN3CCCCC3)cccc2c1=O", "assay": "cell-free assay, competition with immobilised ligand", "conditions": "10 µM", "remaining binding [%]": 94}
{"Structure (SMILES)": "O=C(c1ccc(Nc2ncc(Cl)c(-c3ccc(Cl)s3)n2)cc1)N1CCC(N2CCCC2)CC1", "assay": "binding, competition with immobilised ligand", "conditions": "1 µM", "remaining binding [%]": 56}
{"Structure (SMILES)": "COC(=O)Nc1nc2cc(C(=O)c3ccccc3)ccc2[nH]1", "assay": "cell-free assay, competition with immobilised ligand", "conditions": "0.1 µM", "remaining binding [%]": 100}
{"Structure (SMILES)": "CS(=O)(=O)N1CCCC(NC(=O)[C@H](CCC2CCCCC2)NC(=O)c2ccc(CNC(=O)c3cnc4ccccn34)cc2)C1 (stereo partly drawn)", "assay": "cell-free assay, competition with immobilised ligand", "conditions": "0.1 µM", "remaining binding [%]": 56}
{"Structure (SMILES)": "CCN(CC)Cc1cc(Nc2ccnc3cc(Cl)ccc23)ccc1O", "assay": "cell-free assay, competition with immobilised ligand", "conditions": "0.1 µM", "remaining binding [%]": 97}
{"Structure (SMILES)": "O=C(NCC1CCOCC1)c1n[nH]cc1NC(=O)c1c(F)cccc1F", "assay": "binding, competition with immobilised ligand", "conditions": "1 µM", "remaining binding [%]": 100}
